Values belong to the compound of their own block, whether it stands above or below them.
Key:
[1] = tested on: MGC-803; experiment: Cytotoxicity against human MGC803 cells after 48 hrs by MTT assay; assay type: functional, cell-based; details: MGC-803, 48 h
Outline: (§1)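 Cells grown overnight in DMEM + 10% FBS at 37 °C under 5% CO2, then given a range of compound concentrations for 48 h. MTT added for about 4 h, medium replaced by DMSO, absorbance read at 570/630 nm. IC50 reported as mean ± SD of five independent experiments.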

[2] = Cytotoxicity against human SPCA2 cells after 48 hrs by MTT assay; assay type: functional, cell-based; details: SPCA2, 48 h; outline: as §1
[3] = tested on: NCI-H460; experiment: Cytotoxicity against human NCI-H460 cells after 48 hrs by MTT assay; assay type: functional, cell-based; details: NCI-H460, 48 h; outline: as §1
[4] = tested on: A549; experiment: Cytotoxicity against human A549 cells after 48 hrs by MTT assay; assay type: functional, cell-based; details: A549, 48 h; outline: as §1
[5] = tested on: T-24; experiment: Cytotoxicity against human T24 cells after 48 hrs by MTT assay; assay type: functional, cell-based; details: T-24, 48 h; outline: as §1
[6] = tested on: L02; experiment: Cytotoxicity against human HL7702 cells after 48 hrs by MTT assay; assay type: cell-based; details: L02, 48 h; outline: as §1
[7] = Inhibition of TNFalpha-induced NF-kB (unknown origin) activation expressed in human NCI-H460 cells after 7 hrs by luciferase reporter gene assay; assay type: cell-based; details: NCI-H460, 7 h
Outline: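 NCI-H460 cells transiently co-transfected with pNF-κB-Luc reporter and pSV-β-galactosidase internal control by lipofectamine. Medium changed after 6 h, then 6 h further culture. TNF-α (15 ng ml–1) plus compound given together for 7 h. Luciferase ratio to TNF-α-only cells, corrected for non-TNF background and viability. IC50 from sigmoidal variable-slope fit.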

[8] = Cytotoxicity against human NCI-H460/DOX cells after 48 hrs by MTT assay; assay type: functional, cell-based; details: NCI-H460, 48 h; outline: as §1
[9] = Resistant factor, ratio of IC50 for human NCI-H460/DOX cells to IC50 for human NCI-H460 cells; assay type: functional
[10] = tested on: HepG2; experiment: Cytotoxicity against human HepG2 cells after 48 hrs by MTT assay; assay type: functional, cell-based; details: HepG2, 48 h; outline: as §1
[11] = Cytotoxicity against human HepG2/DOX cells after 48 hrs by MTT assay; assay type: functional, cell-based; outline: as §1
[12] = Resistant factor, ratio of IC50 for human HepG2/DOX cells to IC50 for human HepG2 cells; assay type: functional
[13] = tested on: NCI-H460; experiment: Cytotoxicity against human NCI-H460 cells harboring pNF-kB-Luc assessed as reduction in cell viability after 7 hrs by MTT assay relative to control; parameters: concentration or dose not given beside the values; details: nci-h460, 7 h

SMILES: Cc1ccc(NC(=O)[C@]23CC[C@@H](C)[C@H](C)[C@H]2C2=CC[C@@H]4[C@@]5(C)CCC(=O)C(C)(C)[C@@H]5CC[C@@]4(C)[C@]2(C)CC3)cc1
- IC50 [1]: 18.6 µM
- IC50 [2]: 17.3 µM
- IC50 [3]: 11.9 µM
- IC50 [4]: 17.9 µM
- IC50 [5]: 20.1 µM
- IC50 [6]: > 50 µM
- IC50 [7]: 5.43 µM
- IC50 [8]: 20.9 µM
- Ratio IC50 [9]: 1.76
- IC50 [10]: 17.6 µM
- IC50 [11]: 28.5 µM
- Ratio IC50 [12]: 1.62
- Activity [13]: < 5%

SMILES: COc1cc(NC(=O)[C@]23CC[C@@H](C)[C@H](C)[C@H]2C2=CC[C@@H]4[C@@]5(C)CC[C@H](OC(C)=O)C(C)(C)[C@@H]5CC[C@@]4(C)[C@]2(C)CC3)cc(OC)c1OC
- IC50 [1]: 37.2 µM
- IC50 [2]: 28.7 µM
- IC50 [3]: 21.1 µM
- IC50 [4]: 36.5 µM
- IC50 [5]: 30.5 µM
- IC50 [6]: > 50 µM
- IC50 [7]: 14.8 µM
- Activity [13]: < 5%

SMILES: COc1cccc2c1C(=O)c1c(O)c3c(c(O)c1C2=O)C[C@@](O)(C(=O)CO)C[C@@H]3O[C@H]1C[C@H](N)[C@H](O)[C@H](C)O1 [DOXORUBICIN]
- IC50 [8]: > 50 µM
- IC50 [10]: 6.91 µM
- IC50 [11]: > 50 µM

SMILES: CC(=O)O[C@H]1CC[C@]2(C)[C@H]3CC=C4[C@@H]5[C@@H](C)[C@H](C)CC[C@]5(C(=O)Nc5ccc(C)c(C)c5)CC[C@@]4(C)[C@]3(C)CC[C@H]2C1(C)C
- IC50 [1]: 15 µM
- IC50 [2]: 12.2 µM
- IC50 [3]: 10.4 µM
- IC50 [4]: 12.4 µM
- IC50 [5]: 16.6 µM
- IC50 [6]: > 50 µM
- IC50 [7]: 4.8 µM
- IC50 [8]: 18.9 µM
- Ratio IC50 [9]: 1.81
- IC50 [10]: 17.4 µM
- IC50 [11]: 26.2 µM
- Ratio IC50 [12]: 1.51
- Activity [13]: < 5%

SMILES: C[C@H]1[C@H](C)CC[C@]2(C(=O)N3CCN(C)CC3)CC[C@]3(C)C(=CC[C@@H]4[C@@]5(C)CCC(=O)C(C)(C)[C@@H]5CC[C@]43C)[C@H]12
- IC50 [1]: 25.6 µM
- IC50 [2]: 22.4 µM
- IC50 [3]: 19.2 µM
- IC50 [4]: 23.4 µM
- IC50 [5]: 27.2 µM
- IC50 [6]: > 50 µM
- IC50 [7]: 15.5 µM
- Activity [13]: < 5%

SMILES: COc1ccc(NC(=O)[C@]23CC[C@@H](C)[C@H](C)[C@H]2C2=CC[C@@H]4[C@@]5(C)CC[C@H](OC(C)=O)C(C)(C)[C@@H]5CC[C@@]4(C)[C@]2(C)CC3)cc1OC
- IC50 [1]: 27.8 µM
- IC50 [2]: 12.9 µM
- IC50 [3]: 11.9 µM
- IC50 [4]: 22.9 µM
- IC50 [5]: 24.7 µM
- IC50 [6]: > 50 µM
- IC50 [7]: 10.1 µM
- Activity [13]: < 5%

SMILES: CC(=O)O[C@H]1CC[C@]2(C)[C@H]3CC=C4[C@@H]5[C@@H](C)[C@H](C)CC[C@]5(C(=O)N5CCN(C)CC5)CC[C@@]4(C)[C@]3(C)CC[C@H]2C1(C)C
- IC50 [1]: 21.6 µM
- IC50 [2]: 29.2 µM
- IC50 [3]: 21.2 µM
- IC50 [4]: 24.2 µM
- IC50 [5]: 25.4 µM
- IC50 [6]: > 50 µM
- IC50 [7]: 4.8 µM
- IC50 [8]: 49.7 µM
- Ratio IC50 [9]: 2.35
- IC50 [10]: 27 µM
- IC50 [11]: > 50 µM
- Activity [13]: < 5%

SMILES: Cc1ccccc1NC(=O)COC(=O)[C@]12CC[C@@H](C)[C@H](C)[C@H]1C1=CC[C@@H]3[C@@]4(C)CCC(=O)C(C)(C)[C@@H]4CC[C@@]3(C)[C@]1(C)CC2
- IC50 [1]: 16.2 µM
- IC50 [2]: 18.7 µM
- IC50 [3]: 14 µM
- IC50 [4]: 16.2 µM
- IC50 [5]: 17.8 µM
- IC50 [6]: > 50 µM
- IC50 [7]: 16.2 µM
- Activity [13]: < 5%

SMILES: COc1ccc(NC(=O)COC(=O)[C@]23CC[C@@H](C)[C@H](C)[C@H]2C2=CC[C@@H]4[C@@]5(C)CCC(=O)C(C)(C)[C@@H]5CC[C@@]4(C)[C@]2(C)CC3)cc1OC
- IC50 [1]: 38.2 µM
- IC50 [2]: 18.9 µM
- IC50 [3]: 22.8 µM
- IC50 [4]: 35.2 µM
- IC50 [5]: 27.7 µM
- IC50 [6]: > 50 µM
- IC50 [7]: > 20 µM
- Activity [13]: < 5%

SMILES: CC(=O)O[C@H]1CC[C@]2(C)[C@H]3CC=C4[C@@H]5[C@@H](C)[C@H](C)CC[C@]5(C(=O)Nc5ccc(C)cc5)CC[C@@]4(C)[C@]3(C)CC[C@H]2C1(C)C
- IC50 [1]: 13.4 µM
- IC50 [2]: 11.2 µM
- IC50 [3]: 9.6 µM
- IC50 [4]: 10.3 µM
- IC50 [5]: 10.6 µM
- IC50 [6]: > 50 µM
- IC50 [7]: 2.26 µM
- IC50 [8]: 13.5 µM
- Ratio IC50 [9]: 1.4
- IC50 [10]: 12.5 µM
- IC50 [11]: 20.4 µM
- Ratio IC50 [12]: 1.63
- Activity [13]: < 5%

Further lines, with some results ahead:

- IC50 [7]: 0.94 µM
SMILES: C[C@H]1[C@H](C)CC[C@]2(C(=O)NCCN(C)C)CC[C@]3(C)C(=CC[C@@H]4[C@@]5(C)CCC(=O)C(C)(C)[C@@H]5CC[C@]43C)[C@H]12
- IC50 [1]: 7.35 µM
- IC50 [2]: 6.91 µM
- IC50 [3]: 4.35 µM
- IC50 [4]: 6.01 µM
- IC50 [5]: 6.35 µM
- IC50 [6]: > 50 µM
- IC50 [8]: 6.8 µM
- Ratio IC50 [9]: 1.56
- IC50 [10]: 9.05 µM
- IC50 [11]: 11.4 µM
- Ratio IC50 [12]: 1.26
- Activity [13]: < 5%

- IC50 [7]: 15.2 µM
SMILES: Cc1ccc(NC(=O)[C@]23CC[C@@H](C)[C@H](C)[C@H]2C2=CC[C@@H]4[C@@]5(C)CCC(=O)C(C)(C)[C@@H]5CC[C@@]4(C)[C@]2(C)CC3)cc1C
- IC50 [1]: 21.4 µM
- IC50 [2]: 22.5 µM
- IC50 [3]: 19.4 µM
- IC50 [4]: 20.9 µM
- IC50 [5]: 24.6 µM
- IC50 [6]: > 50 µM
- Activity [13]: < 5%

- IC50 [7]: 10.3 µM
SMILES: C[C@H]1[C@H](C)CC[C@]2(C(=O)OCC(=O)Nc3ccccc3)CC[C@]3(C)C(=CC[C@@H]4[C@@]5(C)CCC(=O)C(C)(C)[C@@H]5CC[C@]43C)[C@H]12
- IC50 [1]: 16.1 µM
- IC50 [2]: 16.3 µM
- IC50 [3]: 13.8 µM
- IC50 [4]: 14.1 µM
- IC50 [5]: 16 µM
- IC50 [6]: > 50 µM
- IC50 [8]: 26.6 µM
- Ratio IC50 [9]: 1.94
- IC50 [10]: 24.2 µM
- IC50 [11]: > 50 µM
- Activity [13]: < 5%

- IC50 [7]: 2.33 µM
SMILES: CC(=O)O[C@H]1CC[C@]2(C)[C@H]3CC=C4[C@@H]5[C@@H](C)[C@H](C)CC[C@]5(C(=O)Nc5ccccc5)CC[C@@]4(C)[C@]3(C)CC[C@H]2C1(C)C
- IC50 [1]: 14.8 µM
- IC50 [2]: 11.7 µM
- IC50 [3]: 11.4 µM
- IC50 [4]: 12.9 µM
- IC50 [5]: 13.1 µM
- IC50 [6]: > 50 µM
- IC50 [8]: 17.2 µM
- Ratio IC50 [9]: 1.52
- IC50 [10]: 12.6 µM
- IC50 [11]: 27.4 µM
- Ratio IC50 [12]: 2.17
- Activity [13]: < 5%

- IC50 [7]: 8.04 µM
SMILES: Cc1ccc(NC(=O)COC(=O)[C@]23CC[C@@H](C)[C@H](C)[C@H]2C2=CC[C@@H]4[C@@]5(C)CCC(=O)C(C)(C)[C@@H]5CC[C@@]4(C)[C@]2(C)CC3)cc1
- IC50 [1]: 16.6 µM
- IC50 [2]: 15.6 µM
- IC50 [3]: 10.9 µM
- IC50 [4]: 13.1 µM
- IC50 [5]: 15.7 µM
- IC50 [6]: > 50 µM
- IC50 [8]: 23.8 µM
- Ratio IC50 [9]: 2.18
- IC50 [10]: 20.1 µM
- IC50 [11]: 39.7 µM
- Ratio IC50 [12]: 1.98
- Activity [13]: < 5%

- IC50 [7]: 16 µM
SMILES: COc1ccc(NC(=O)COC(=O)[C@]23CC[C@@H](C)[C@H](C)[C@H]2C2=CC[C@@H]4[C@@]5(C)CCC(=O)C(C)(C)[C@@H]5CC[C@@]4(C)[C@]2(C)CC3)cc1
- IC50 [1]: 27.9 µM
- IC50 [2]: 19.4 µM
- IC50 [3]: 17.6 µM
- IC50 [4]: 24.6 µM
- IC50 [5]: 26.2 µM
- IC50 [6]: > 50 µM
- Activity [13]: < 5%

From ChEMBL document CHEMBL4261518, “Side chain-functionalized aniline-derived ursolic acid derivatives as multidrug resistance reversers that block the nuclear factor-kappa B (NF-κB) pathway and cell proliferation” (Medchemcomm, 2017)
